# Measured values reported in ChEMBL document CHEMBL1148605, “Synthesis and preliminary in vitro investigation of bivalent ligands containing homo- and heterodimeric pharmacophores at mu, delta, and kappa opioid receptors” (J Med Chem, 2006).
# Columns and labels:
# [1] = target: T1, Kappa-type opioid receptor (Homo sapiens, UniProt P41145); assay: biochemical; format: cell-based, CHO
# [2] = target: T1, Kappa-type opioid receptor; assay: Functional activity at human kappa opioid receptor expressed CHO cells by [35S]GTPgammaS binding assay; format: cell-based
# Mu-type opioid receptor [3] = target: T2, Mu-type opioid receptor (Homo sapiens, UniProt P35372); assay: Activity at human mu opioid receptor expressed in CHO cells by [35S]GTP-gamma-S binding assay; format: functional, cell-based
# Mu-type opioid receptor [4] = target: T2, Mu-type opioid receptor; assay: Functional activity at human mu opioid receptor expressed in CHO cells by [35S]GTP-gamma-S binding assay; format: cell-based
# Summary of the method: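 Human µ receptor stably expressed in CHO cells; membranes at 7.5 µg protein/tube, incubated 60 min at 30 °C with 12 compound concentrations, 3 µM GDP and […] [35S]GTPγS in pH 7.4 Tris/MgCl2/NaCl/EGTA buffer. […] Antagonist mode used 200 nM DAMGO. At least 3 experiments in triplicate.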
# Mu-type opioid receptor [5] = target: T2, Mu-type opioid receptor; assay: biochemical; format: cell-based, CHO
# [6] = target: Delta-type opioid receptor (Homo sapiens, UniProt P41143); assay: Displacement of [3H]naltrindole from human delta opioid receptor expressed in CHO cells; format: cell-based
# Summary of the method: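 Competition binding on membranes of CHO cells stably expressing human δ receptor, using [3H]naltrindole and 12 compound concentrations. Incubated 3 h at 25 °C in 50 mM Tris-HCl, pH 7.5.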
# [7] = target: T1, Kappa-type opioid receptor; assay: Activity at human kappa opioid receptor expressed in CHO cells by [35S]GTP-gamma-S binding assay; format: functional, cell-based
# [8] = target: T1, Kappa-type opioid receptor; assay: Activity at human kappa opioid receptor expressed in CHO cells by [35S]GTPgammaS binding assay at 10 uM; format: functional, cell-based
# Summary of the method: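 Membranes from CHO cells stably expressing human κ receptor (15 µg protein/tube), 12 compound concentrations, 60 min at 30 °C in Tris-HCl/MgCl2/NaCl/EGTA buffer pH 7.4 with 3 µM GDP and […] [35S]GTPγS. Filtration count, expressed as % stimulation over basal, giving Emax and EC50. […] At least 3 experiments in triplicate.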
# [9] = Displacement of [3H]naltrindole from human delta opioid receptor expressed in CHO cells
# Sequence of Delta-type opioid receptor (P41143 whole entry): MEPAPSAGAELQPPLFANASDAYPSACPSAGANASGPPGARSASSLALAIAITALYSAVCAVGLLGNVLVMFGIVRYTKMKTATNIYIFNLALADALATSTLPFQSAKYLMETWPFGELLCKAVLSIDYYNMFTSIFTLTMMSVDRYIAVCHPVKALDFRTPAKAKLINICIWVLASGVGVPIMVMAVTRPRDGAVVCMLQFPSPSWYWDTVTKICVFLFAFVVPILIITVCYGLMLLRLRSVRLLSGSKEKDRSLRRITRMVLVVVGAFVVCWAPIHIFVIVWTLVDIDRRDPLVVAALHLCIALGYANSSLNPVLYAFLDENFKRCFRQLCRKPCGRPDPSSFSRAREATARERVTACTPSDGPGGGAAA
# T1 sequence (P41145 whole entry): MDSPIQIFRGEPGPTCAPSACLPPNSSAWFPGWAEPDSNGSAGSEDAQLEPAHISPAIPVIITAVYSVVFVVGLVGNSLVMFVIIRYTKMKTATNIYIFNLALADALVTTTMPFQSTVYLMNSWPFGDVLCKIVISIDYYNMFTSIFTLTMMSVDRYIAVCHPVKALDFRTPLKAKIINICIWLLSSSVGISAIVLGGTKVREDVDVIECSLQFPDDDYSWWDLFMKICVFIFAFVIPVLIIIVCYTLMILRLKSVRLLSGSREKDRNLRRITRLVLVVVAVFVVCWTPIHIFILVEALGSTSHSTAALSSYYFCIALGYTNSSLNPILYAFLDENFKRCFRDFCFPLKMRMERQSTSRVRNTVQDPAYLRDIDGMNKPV
# T2 sequence (P35372 whole entry): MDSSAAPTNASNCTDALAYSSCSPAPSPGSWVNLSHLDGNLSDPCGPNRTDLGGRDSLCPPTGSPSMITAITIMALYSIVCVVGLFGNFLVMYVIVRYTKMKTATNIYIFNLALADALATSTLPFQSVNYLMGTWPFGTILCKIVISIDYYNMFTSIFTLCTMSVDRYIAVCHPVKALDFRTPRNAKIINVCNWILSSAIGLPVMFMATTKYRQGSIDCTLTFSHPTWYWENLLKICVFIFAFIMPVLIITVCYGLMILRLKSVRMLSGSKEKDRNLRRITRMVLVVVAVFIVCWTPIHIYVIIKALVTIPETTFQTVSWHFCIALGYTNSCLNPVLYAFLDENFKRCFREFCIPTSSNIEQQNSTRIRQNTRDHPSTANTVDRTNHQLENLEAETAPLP
Compound,Ki [1] [nM],Activity ([2]; filed as agonist),Ki (Mu-type opioid receptor [5]) [nM],Ki [6] [nM],EC50 [7] [nM],Emax [7] [%],EC50 (Mu-type opioid receptor [3]) [nM],Emax (Mu-type opioid receptor [3]) [%],also measured
O=C(/C=C/C(=O)Oc1ccc2c(c1)[C@@]13CCCC[C@H]1[C@@H](C2)N(CC1CCC1)CC3)Oc1ccc2c(c1)[C@@]13CCCC[C@H]1[C@@H](C2)N(CC1CCC1)CC3,0.08,–,–,–,–,–,–,–,–
Oc1ccc2c(c1)[C@@]13CCCC[C@H]1[C@@H](C2)N(CC1CCC1)CC3,–,Agonist,–,–,–,–,–,–,Imax (Mu-type opioid receptor [3]): 50%; Activity (Mu-type opioid receptor [4]; filed as partial agonist): Partial agonist
O=C(CCCCCCCCC(=O)Nc1ccc2c(c1)[C@@]13CCCCC1[C@@H](C2)N(CC1CCC1)CC3)Nc1ccc2c(c1)[C@@]13CCCCC1[C@@H](C2)N(CC1CCC1)CC3 (some centres not stated),7.5,–,5.7,38,–,–,–,–,–
O=C(CCCCCCCCC(=O)Oc1ccc2c(c1)[C@@]13CCCCC1[C@@H](C2)N(CC1CCC1)CC3)Nc1ccc2c(c1)[C@@]13CCCCC1[C@@H](C2)N(CC1CCC1)CC3 (some centres not stated),0.38,–,0.65,12,8.8,55,4.4,56,Activity ([2]; filed as partial agonist): Partial agonist; IC50 (Mu-type opioid receptor [3]): 150 nM; Imax (Mu-type opioid receptor [3]): 61%; Imax [8]: 65 µM; Activity (Mu-type opioid receptor [4]; filed as partial agonist): Partial agonist
O=C(CCC(=O)Oc1ccc2c(c1)[C@@]13CCCCC1[C@@H](C2)N(CC1CCC1)CC3)Oc1ccc2c(c1)[C@@]13CCCCC1[C@@H](C2)N(CC1CCC1)CC3 (some centres not stated),0.076,–,0.16,9.4,–,–,–,–,–
Oc1ccc2c(c1)[C@@]13CCCC[C@H]1[C@@H](C2)N(CC1CC1)CC3,–,–,–,–,–,–,–,–,Activity (Mu-type opioid receptor [4]; filed as partial agonist): Partial agonist
C#CCN1CC[C@]23CCCC[C@H]2[C@H]1Cc1ccc(O)cc13,0.003,–,0.003,–,–,–,–,–,Ki [9]: 0.62 nM
C#CCN1CC[C@]23CCCCC2[C@H]1Cc1ccc(OC(=O)CCCCCCCCC(=O)Oc2ccc4c(c2)[C@@]25CCCCC2[C@@H](C4)N(CC#C)CC5)cc13 (some centres not stated),10,–,14,190,–,–,–,–,–
O=C(/C=C/C(=O)Nc1ccc2c(c1)[C@@]13CCCCC1[C@@H](C2)N(CC1CCC1)CC3)Nc1ccc2c(c1)[C@@]13CCCCC1[C@@H](C2)N(CC1CCC1)CC3 (some centres not stated),7.3,–,13,160,–,–,–,–,–
C[C@@H](NC(=O)[C@@H](N)Cc1ccc(O)cc1)C(=O)NCC(=O)N(C)[C@@H](Cc1ccccc1)C(=O)NCCO,–,–,–,–,–,–,–,–,Activity (Mu-type opioid receptor [4]; filed as agonist): Agonist
"Oc1ccc2c(c1)[C@]13CCCCC1[C@H](C2)N(CC1CCC1)CC3 (single isomer, unassigned; (+))",55,–,–,> 10000,–,–,–,–,–
O=C(/C=C/C=C/C(=O)Oc1ccc2c(c1)[C@@]13CCCCC1[C@@H](C2)N(CC1CCC1)CC3)Oc1ccc2c(c1)[C@@]13CCCCC1[C@@H](C2)N(CC1CCC1)CC3 (some centres not stated),0.62,Agonist,2.8,28,17,91,19,96,Activity (Mu-type opioid receptor [4]; filed as agonist): Agonist
O=C(CCCCCCCCC(=O)Oc1ccc2c(c1)[C@@]13CCCCC1[C@@H](C2)N(C[C@@H]1CCCO1)CC3)Oc1ccc2c(c1)[C@@]13CCCCC1[C@@H](C2)N(C[C@@H]1CCCO1)CC3 (some centres not stated),1.2,Agonist,0.67,8.3,8.8,140,12,69,IC50 (Mu-type opioid receptor [3]): 360 nM; Imax (Mu-type opioid receptor [3]): 48%
"O=C(CCCCCCCCC(=O)Oc1ccc2c(c1)[C@@]13CCCCC1[C@@H](C2)N(CC1CC1)CC3)Oc1ccc2c(c1)[C@@]13CCCCC1[C@@H](C2)N(CC1CCC1)CC3 (single isomer, unassigned; (-))",0.23,Agonist,0.34,4.4,2.5,110,2.9,41,IC50 (Mu-type opioid receptor [3]): 96 nM; Imax (Mu-type opioid receptor [3]): 64%; Activity (Mu-type opioid receptor [4]; filed as partial agonist): Partial agonist
Nc1ccc2c(c1)[C@@]13CCCC[C@H]1[C@@H](C2)N(CC1CCC1)CC3,1.8,–,3.7,–,–,–,–,–,–
CN1CC[C@]23c4c5ccc(OC(=O)CCCCCCCCC(=O)Oc6ccc7c(c6)[C@@]68CCCCC6[C@@H](C7)N(CC6CCC6)CC8)c4O[C@H]2[C@@H](O)C=C[C@H]3[C@H]1C5 (some centres not stated),0.11,Agonist,0.22,3.9,2.3,150,2.5,110,Activity (Mu-type opioid receptor [4]; filed as agonist): Agonist
O=C(CCCCCCCCC(=O)Oc1ccc2c(c1)[C@@]13CCCCC1[C@@H](C2)N(CC1CCC1)CC3)Oc1ccccc1 (some centres not stated),0.3,Agonist,0.44,11,3.8,170,5.1,93,Activity (Mu-type opioid receptor [4]; filed as agonist): Agonist
Oc1ccc2c(c1)[C@@]13CCCCC1[C@@H](C2)N(C[C@@H]1CCCO1)CC3 (some centres not stated),0.15,–,0.01,–,–,–,–,–,Ki [9]: 0.27 nM
"O=C(CCCCCCCCC(=O)Oc1ccc2c(c1)[C@]13CCCCC1[C@H](C2)N(CC1CCC1)CC3)Oc1ccc2c(c1)[C@@]13CCCCC1[C@@H](C2)N(CC1CCC1)CC3 (single isomer, unassigned; (+))",1.2,Agonist,2.2,23,7.9,77,–,28,IC50 (Mu-type opioid receptor [3]): 460 nM; Imax (Mu-type opioid receptor [3]): 71%
O=C(CCC(=O)Nc1ccc2c(c1)[C@@]13CCCCC1[C@@H](C2)N(CC1CCC1)CC3)Nc1ccc2c(c1)[C@@]13CCCCC1[C@@H](C2)N(CC1CCC1)CC3 (some centres not stated),3.8,–,3.3,–,–,–,–,–,–
"Oc1ccc2c(c1)[C@]13CCCCC1[C@H](C2)N(CC1CC1)CC3 (single isomer, unassigned; (+))",–,–,–,13,–,–,–,–,–
O=C(O)CCCCCCCCC(=O)Oc1ccc2c(c1)[C@@]13CCCCC1[C@@H](C2)N(CC1CCC1)CC3 (some centres not stated),0.29,Agonist,0.71,18,2.8,75,3,110,Activity (Mu-type opioid receptor [4]; filed as agonist): Agonist
O=C(CCCCCCCCC(=O)Oc1ccc2c(c1)[C@]13CCCCC1[C@H](C2)N(CC1CCC1)CC3)Oc1ccc2c(c1)[C@]13CCCCC1[C@H](C2)N(CC1CCC1)CC3 (some centres not stated),130,–,130,700,–,–,–,–,–
